From ChEMBL document CHEMBL2424622, “Development of amino-pyrimidine inhibitors of c-Jun N-terminal kinase (JNK): kinase profiling guided optimization of a 1,2,3-benzotriazole lead” (Bioorg Med Chem Lett, 2013) come the findings set out here.

For assay [1], the target named is T1, Tyrosine-protein kinase Mer (Homo sapiens) (UniProt Q12866).
T1 sequence (whole entry): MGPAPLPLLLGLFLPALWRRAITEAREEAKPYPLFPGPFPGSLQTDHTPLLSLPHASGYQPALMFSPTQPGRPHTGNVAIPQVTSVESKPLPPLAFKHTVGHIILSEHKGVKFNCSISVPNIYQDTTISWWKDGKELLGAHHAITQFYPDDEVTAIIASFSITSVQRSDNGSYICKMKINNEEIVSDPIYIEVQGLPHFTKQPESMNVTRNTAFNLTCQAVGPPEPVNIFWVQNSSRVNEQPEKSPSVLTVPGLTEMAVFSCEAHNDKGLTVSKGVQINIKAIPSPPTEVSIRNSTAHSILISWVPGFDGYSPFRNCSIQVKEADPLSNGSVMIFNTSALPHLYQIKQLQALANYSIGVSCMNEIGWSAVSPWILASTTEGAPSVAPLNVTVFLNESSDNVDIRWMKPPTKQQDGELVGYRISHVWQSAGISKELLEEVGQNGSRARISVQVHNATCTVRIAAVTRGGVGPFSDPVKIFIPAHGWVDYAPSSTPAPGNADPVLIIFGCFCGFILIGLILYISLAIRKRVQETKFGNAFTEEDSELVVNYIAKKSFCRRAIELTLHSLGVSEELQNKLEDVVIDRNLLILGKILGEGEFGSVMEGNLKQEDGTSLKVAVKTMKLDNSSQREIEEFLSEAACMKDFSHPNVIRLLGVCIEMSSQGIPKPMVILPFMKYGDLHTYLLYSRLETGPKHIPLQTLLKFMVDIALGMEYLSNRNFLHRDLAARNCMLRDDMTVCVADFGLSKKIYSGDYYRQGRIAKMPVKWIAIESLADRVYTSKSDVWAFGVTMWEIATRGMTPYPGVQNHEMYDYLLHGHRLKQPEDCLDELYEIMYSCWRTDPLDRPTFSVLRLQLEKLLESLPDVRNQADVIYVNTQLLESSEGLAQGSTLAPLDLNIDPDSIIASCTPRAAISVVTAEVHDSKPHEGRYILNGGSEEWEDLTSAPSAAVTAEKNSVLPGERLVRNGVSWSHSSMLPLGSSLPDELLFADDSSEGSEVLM
As to the kind of experiment: Competitive binding affinity to MERTK (unknown origin) at 10 uM in presence of ATP relative to control. Summed up: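 In vitro ATP-site competition binding assay across a diverse panel of 128 kinases, with compound tested at a single concentration. Kinase selectivity scores (S15) were calculated from the panel profiles.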

Assay [2] deals with Vascular endothelial growth factor receptor 1 (Homo sapiens) (UniProt P17948). The experiment in a line: Competitive binding affinity to FLT1 (unknown origin) at 10 uM in presence of ATP relative to control.
Assay [3] has as its system Epidermal growth factor receptor (Homo sapiens), P00533 [L858R]. The experiment in a line: Competitive binding affinity to EGFR L858R mutant (unknown origin) at 10 uM in presence of ATP relative to control. The gist of the method: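 In vitro ATP-site competition binding assay, part of profiling against a diverse panel of 128 kinases. Each compound was tested at a single concentration of 10 µM. Kinome selectivity was summarized as S15 selectivity scores.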

For assay [4], the target named is Aurora kinase B (Homo sapiens) (UniProt Q96GD4). The experiment in a line: Competitive binding affinity to AURKB (unknown origin) at 10 uM in presence of ATP relative to control. The gist of the method: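 In vitro ATP-site competition binding assay across a diverse panel of 128 kinases, with each compound tested at a single concentration. Kinase binding is expressed relative to control.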

In assay [5] the test system is Tyrosine-protein kinase ABL1 (Homo sapiens), P00519 [H396P]. As to the kind of experiment: Competitive binding affinity to ABL1 H396P mutant (unknown origin) at 10 uM in presence of ATP relative to control.
Assay [6] has as its target Serine/threonine-protein kinase tousled-like 2 (Homo sapiens) (UniProt Q86UE8). The experiment in a line: Competitive binding affinity to TLK2 (unknown origin) at 10 uM in presence of ATP relative to control.
In assay [7] the target is Serine/threonine-protein kinase PLK1 (Homo sapiens) (UniProt P53350). The experiment in a line: Competitive binding affinity to PLK1 (unknown origin) at 10 uM in presence of ATP relative to control.
Assay [8] deals with T2, Serine/threonine-protein kinase 17A (Homo sapiens) (UniProt Q9UEE5).
T2 sequence (whole entry): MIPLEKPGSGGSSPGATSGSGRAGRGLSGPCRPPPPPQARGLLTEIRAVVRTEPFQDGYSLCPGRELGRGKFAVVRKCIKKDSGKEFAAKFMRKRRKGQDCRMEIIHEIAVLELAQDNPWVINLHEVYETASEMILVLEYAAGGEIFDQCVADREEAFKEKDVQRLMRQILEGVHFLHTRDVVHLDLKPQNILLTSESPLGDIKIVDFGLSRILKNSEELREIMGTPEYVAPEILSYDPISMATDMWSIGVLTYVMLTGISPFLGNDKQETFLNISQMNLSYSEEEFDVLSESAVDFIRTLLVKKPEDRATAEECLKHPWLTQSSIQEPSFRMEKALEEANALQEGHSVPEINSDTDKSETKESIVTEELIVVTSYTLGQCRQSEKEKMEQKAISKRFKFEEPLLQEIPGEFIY
The experiment in a line: Competitive binding affinity to STK17A (unknown origin) at 10 uM in presence of ATP relative to control.

The target of assay [9] is Serine/threonine-protein kinase Nek7 (Homo sapiens, UniProt Q8TDX7). As to the kind of experiment: Competitive binding affinity to NEK7 (unknown origin) at 10 uM in presence of ATP relative to control.
Assay [10] has as its target T3, Serine/threonine-protein kinase 17B (Homo sapiens) (UniProt O94768).
T3 sequence (whole entry): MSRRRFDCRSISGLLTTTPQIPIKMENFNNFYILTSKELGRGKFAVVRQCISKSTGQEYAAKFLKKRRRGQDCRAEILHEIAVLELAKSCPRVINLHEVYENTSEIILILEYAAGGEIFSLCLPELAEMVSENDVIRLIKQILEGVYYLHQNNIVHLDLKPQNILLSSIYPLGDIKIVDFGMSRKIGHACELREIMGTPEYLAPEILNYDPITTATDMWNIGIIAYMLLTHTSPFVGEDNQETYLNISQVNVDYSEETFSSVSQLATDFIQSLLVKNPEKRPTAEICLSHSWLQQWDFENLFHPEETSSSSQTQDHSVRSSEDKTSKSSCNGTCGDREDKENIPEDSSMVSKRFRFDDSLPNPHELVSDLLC
As to the kind of experiment: Competitive binding affinity to DRAK2 (unknown origin) at 10 uM in presence of ATP relative to control.

Assay [11] has as its target Cyclin-dependent kinase 9 (Homo sapiens) (UniProt P50750). As to the kind of experiment: Competitive binding affinity to CDK9 (unknown origin) at 10 uM in presence of ATP relative to control.
Assay [12] deals with Ribosomal protein S6 kinase alpha-5 (Homo sapiens) (UniProt O75582). As to the kind of experiment: Competitive binding affinity to RPS6KA5 kinase domain 2 (unknown origin) at 10 uM in presence of ATP relative to control.
The target of assay [13] is Ribosomal protein S6 kinase alpha-1 (Homo sapiens, UniProt Q15418). The experiment in a line: Competitive binding affinity to RPS6KA1 kinase domain 2 (unknown origin) at 10 uM in presence of ATP relative to control.
Sequence of Ribosomal protein S6 kinase alpha-1 (Q15418 whole entry, the tested form may be a part): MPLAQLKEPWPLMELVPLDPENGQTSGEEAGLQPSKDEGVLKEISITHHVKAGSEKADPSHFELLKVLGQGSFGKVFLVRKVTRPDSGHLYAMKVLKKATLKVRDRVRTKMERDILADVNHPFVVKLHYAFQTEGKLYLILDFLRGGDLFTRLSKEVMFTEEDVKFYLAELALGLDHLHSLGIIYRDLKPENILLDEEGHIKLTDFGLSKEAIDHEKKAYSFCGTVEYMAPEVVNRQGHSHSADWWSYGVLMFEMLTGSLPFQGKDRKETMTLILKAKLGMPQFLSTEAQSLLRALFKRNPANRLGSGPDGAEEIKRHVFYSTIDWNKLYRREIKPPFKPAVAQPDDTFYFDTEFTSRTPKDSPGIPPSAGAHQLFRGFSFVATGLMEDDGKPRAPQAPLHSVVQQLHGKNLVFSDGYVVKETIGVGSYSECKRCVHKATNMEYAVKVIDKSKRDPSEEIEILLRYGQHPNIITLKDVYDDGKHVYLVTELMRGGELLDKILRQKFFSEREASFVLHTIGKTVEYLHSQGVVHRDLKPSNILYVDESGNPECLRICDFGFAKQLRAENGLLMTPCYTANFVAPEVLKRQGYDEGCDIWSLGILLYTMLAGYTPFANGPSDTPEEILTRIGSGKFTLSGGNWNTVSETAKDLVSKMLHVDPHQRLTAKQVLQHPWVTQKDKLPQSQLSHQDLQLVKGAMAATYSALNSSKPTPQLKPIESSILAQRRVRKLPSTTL

Sequence of Serine/threonine-protein kinase tousled-like 2 (Homo sapiens) (Q86UE8 whole entry, looked up): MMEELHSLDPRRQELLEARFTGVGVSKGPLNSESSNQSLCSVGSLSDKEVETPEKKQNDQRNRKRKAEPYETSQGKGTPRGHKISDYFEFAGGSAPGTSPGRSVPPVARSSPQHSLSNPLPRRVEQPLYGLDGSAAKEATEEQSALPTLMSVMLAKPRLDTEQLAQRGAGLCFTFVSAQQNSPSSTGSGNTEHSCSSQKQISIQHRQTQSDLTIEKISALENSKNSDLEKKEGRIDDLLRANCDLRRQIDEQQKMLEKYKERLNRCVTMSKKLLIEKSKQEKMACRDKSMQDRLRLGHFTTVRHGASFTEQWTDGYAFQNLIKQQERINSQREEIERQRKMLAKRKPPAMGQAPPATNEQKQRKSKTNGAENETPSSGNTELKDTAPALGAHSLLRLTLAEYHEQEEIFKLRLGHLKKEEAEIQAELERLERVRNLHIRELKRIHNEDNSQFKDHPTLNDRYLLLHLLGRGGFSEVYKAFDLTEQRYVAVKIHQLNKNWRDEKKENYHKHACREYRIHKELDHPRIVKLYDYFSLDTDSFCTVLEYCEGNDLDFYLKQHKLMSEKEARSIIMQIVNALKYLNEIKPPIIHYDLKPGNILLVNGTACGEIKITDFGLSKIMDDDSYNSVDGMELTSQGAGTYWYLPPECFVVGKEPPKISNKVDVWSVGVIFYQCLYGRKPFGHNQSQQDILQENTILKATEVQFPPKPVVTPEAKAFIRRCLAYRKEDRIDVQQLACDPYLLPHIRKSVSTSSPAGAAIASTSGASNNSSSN
Sequence of Vascular endothelial growth factor receptor 1 (Homo sapiens) (P17948 whole entry): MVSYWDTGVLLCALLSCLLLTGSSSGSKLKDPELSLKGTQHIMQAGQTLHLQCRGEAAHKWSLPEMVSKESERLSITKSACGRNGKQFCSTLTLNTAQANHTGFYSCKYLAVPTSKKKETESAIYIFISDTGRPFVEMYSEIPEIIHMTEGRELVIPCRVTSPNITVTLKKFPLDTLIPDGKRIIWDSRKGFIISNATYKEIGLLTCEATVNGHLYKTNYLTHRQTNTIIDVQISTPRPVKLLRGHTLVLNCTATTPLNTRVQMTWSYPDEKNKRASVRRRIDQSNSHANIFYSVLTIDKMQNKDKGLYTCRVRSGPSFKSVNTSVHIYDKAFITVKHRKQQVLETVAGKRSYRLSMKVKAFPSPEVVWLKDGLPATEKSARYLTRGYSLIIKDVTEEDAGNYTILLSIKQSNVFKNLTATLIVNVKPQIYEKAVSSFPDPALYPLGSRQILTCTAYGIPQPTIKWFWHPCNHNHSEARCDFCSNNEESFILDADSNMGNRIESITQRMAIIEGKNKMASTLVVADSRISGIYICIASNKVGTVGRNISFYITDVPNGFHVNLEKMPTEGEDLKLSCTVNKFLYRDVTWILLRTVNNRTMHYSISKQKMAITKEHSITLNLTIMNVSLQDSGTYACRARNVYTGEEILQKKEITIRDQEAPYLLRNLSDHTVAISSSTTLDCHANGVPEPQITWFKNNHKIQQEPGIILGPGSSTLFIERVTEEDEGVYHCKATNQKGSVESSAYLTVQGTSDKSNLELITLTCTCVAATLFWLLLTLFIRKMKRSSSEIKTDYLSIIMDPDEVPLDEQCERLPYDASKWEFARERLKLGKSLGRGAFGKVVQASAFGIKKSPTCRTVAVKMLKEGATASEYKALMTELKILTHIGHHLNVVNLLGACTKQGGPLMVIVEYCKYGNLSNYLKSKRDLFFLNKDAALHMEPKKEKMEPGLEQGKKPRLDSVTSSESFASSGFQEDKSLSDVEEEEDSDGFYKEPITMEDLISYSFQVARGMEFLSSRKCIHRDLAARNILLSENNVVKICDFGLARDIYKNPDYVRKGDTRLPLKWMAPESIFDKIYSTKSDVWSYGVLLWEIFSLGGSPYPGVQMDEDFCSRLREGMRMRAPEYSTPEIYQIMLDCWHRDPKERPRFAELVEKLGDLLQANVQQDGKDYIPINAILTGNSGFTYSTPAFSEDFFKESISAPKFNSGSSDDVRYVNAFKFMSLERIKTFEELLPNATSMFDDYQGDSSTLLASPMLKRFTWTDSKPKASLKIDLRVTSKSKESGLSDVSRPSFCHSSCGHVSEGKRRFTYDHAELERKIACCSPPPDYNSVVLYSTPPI
Sequence of Serine/threonine-protein kinase PLK1 (Homo sapiens) (P53350 whole entry): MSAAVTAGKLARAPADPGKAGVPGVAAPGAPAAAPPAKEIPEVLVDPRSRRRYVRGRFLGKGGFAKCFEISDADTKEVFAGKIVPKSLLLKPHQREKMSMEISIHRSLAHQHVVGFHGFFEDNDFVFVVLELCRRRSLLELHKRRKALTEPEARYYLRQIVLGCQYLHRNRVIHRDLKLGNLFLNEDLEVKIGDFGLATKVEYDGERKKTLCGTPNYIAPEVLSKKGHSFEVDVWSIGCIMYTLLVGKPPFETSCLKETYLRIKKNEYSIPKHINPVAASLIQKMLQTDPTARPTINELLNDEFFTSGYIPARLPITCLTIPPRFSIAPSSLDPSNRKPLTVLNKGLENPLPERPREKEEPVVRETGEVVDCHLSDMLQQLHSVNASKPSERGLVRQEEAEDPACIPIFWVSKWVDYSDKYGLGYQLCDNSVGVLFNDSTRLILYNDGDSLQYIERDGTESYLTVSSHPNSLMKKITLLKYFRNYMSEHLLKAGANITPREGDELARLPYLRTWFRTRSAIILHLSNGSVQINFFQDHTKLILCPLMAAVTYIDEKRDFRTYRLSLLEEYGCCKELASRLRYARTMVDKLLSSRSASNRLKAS
Sequence of Serine/threonine-protein kinase Nek7 (Q8TDX7 whole entry, looked up): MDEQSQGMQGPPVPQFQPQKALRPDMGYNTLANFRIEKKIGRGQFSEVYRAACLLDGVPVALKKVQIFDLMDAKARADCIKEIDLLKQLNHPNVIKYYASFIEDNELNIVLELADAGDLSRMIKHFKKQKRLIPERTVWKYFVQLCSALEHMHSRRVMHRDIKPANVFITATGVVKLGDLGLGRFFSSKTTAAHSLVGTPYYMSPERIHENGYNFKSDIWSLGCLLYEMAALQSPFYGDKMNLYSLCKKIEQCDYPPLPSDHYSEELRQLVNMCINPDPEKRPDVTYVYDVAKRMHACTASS
Sequence of Ribosomal protein S6 kinase alpha-5 (Homo sapiens) (O75582 whole entry, looked up, the tested form may be a part): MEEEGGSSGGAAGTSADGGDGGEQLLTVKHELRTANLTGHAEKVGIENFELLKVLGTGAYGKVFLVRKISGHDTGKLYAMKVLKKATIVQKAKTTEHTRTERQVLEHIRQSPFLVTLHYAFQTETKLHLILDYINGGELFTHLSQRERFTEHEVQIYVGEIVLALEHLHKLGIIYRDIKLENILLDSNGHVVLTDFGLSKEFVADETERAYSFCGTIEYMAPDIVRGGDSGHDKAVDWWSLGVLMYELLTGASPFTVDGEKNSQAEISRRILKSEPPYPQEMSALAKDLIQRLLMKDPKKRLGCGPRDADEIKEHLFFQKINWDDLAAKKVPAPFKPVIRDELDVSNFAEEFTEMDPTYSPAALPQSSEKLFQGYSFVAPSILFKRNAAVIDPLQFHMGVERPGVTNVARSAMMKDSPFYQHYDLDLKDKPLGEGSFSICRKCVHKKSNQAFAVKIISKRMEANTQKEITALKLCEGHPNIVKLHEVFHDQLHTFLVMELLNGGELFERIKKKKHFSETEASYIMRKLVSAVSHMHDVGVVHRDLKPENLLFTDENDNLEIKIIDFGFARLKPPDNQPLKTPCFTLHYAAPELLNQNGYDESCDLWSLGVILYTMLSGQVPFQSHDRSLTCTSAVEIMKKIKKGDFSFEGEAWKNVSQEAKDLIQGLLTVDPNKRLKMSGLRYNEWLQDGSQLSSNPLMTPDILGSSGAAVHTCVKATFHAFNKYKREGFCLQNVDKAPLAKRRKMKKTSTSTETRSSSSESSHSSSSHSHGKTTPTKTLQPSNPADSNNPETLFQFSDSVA
Sequence of Cyclin-dependent kinase 9 (Homo sapiens) (P50750 whole entry, the tested form may be a part): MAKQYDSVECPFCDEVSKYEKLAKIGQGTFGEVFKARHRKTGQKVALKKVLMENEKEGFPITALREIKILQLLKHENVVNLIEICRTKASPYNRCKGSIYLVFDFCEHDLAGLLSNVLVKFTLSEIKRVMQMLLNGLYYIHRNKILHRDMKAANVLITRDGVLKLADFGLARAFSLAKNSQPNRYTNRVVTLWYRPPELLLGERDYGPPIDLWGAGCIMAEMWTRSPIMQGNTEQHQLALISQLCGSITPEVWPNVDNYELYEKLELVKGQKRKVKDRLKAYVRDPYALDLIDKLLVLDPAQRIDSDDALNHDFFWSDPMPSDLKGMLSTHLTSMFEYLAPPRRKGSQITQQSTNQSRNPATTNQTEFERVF

As for `O[C@H]1CC[C@H](Nc2nccc(-c3n[nH]c4ccccc34)n2)CC1`, the inhibition in assay [1] was 100%; in assay [2] it was 95%; in assay [3], below 50%; in assay [4], 91%; in assay [5], below 50%; in assay [6], 96%. The inhibition is below 50% in assay [7] and 100% in assay [8].
Regarding `O[C@H]1CC[C@H](Nc2nccc(-n3ccc4ccccc43)n2)CC1`, the inhibition in assay [1] was below 50%; in assay [2], below 50%; in assay [9], below 50%; in assay [3], below 50%; in [10], below 50%; in assay [11], 85%. Moreover, the inhibition was below 50% in assay [4]; below 50% in assay [5]; below 50% in assay [6]; below 50% in assay [12]; 95% in [13]; below 50% in assay [7].
Regarding `O[C@H]1CC[C@H](Nc2nccc(-n3ncc4ccccc43)n2)CC1`, the inhibition in assay [1] was 92%; in assay [2] it was 71%; in [9] it was below 50%; in assay [3], below 50%; in assay [10], 91%; in [11] it was 82%. The inhibition in [4] was below 50%; in [5] it was below 50%; in [6], below 50%; in assay [12] it was 66%; in assay [13] it was 100%; in [7], below 50%.
Turning to `O[C@H]1CC[C@H](Nc2nccc(-n3nnc4ccccc43)n2)CC1`, the inhibition in assay [1] is below 50%; in assay [2] it was 82%; in assay [9], 93%; in [3] it was below 50%; in assay [10] it was 86%; in assay [11] it was 96%. The inhibition in [4] is 68%; in assay [5], below 50%; in assay [6], below 50%; in [12], 85%; in assay [13] it was 100%; in [7], below 50%.
As to `O=C([C@H]1CC[C@H](Nc2nccc(-n3nnc4ccccc43)n2)CC1)N1CCOCC1`, the inhibition in [8] turned out to be 97%.
`CS(=O)(=O)CCCOc1cccc2c1ccn2-c1ccnc(N[C@H]2CC[C@H](C(=O)N3CCC(O)CC3)CC2)n1`: the inhibition in [9] is above 85%.
Take `N[C@H]1CC[C@H](Nc2nccc(-n3nnc4ccccc43)n2)CC1`: the inhibition in [8] worked out at 100%.
